Laboratory results taken from ChEMBL document CHEMBL1764985, “Design, synthesis, and evaluation of coumarin-based molecular probes for imaging of myelination” (J Med Chem, 2011).
Activity calls are given as the source filed them. No cut-off for these calls is given here.

How the values were obtained:
[1] = target: Myelin basic protein (Mus musculus) (UniProt P04370); test: Binding affinity to corpus collosum myelin in central nervous system of mouse […] by fluorescent microscopy; format: tissue-based; settings: Corpus callosum
Chain of Myelin basic protein (Mus musculus) (P04370 whole entry, the tested form may be a part): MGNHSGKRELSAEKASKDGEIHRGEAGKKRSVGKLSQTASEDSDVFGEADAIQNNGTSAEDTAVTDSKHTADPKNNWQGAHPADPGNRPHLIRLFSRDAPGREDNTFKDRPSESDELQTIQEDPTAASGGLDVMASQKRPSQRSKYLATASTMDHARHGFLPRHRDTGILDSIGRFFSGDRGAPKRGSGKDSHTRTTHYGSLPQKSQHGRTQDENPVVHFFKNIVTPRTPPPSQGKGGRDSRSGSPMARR

[2] = species on record: Mus musculus; test: Selectivity for mouse white matter myelin over gray matter myelin; format: tissue-based
Method in brief: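 Mouse brain sections stained with compound at 100 μM. Fluorescence intensity measured in predefined ROIs: part of the corpus callosum (white matter) and a subcortical gray matter region. White/gray intensity ratio calculated; mean ± SD, n = 3.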

[3] = target: Myelin basic protein (Mus musculus) (UniProt P04370); test: Binding affinity to caudate putamen myelin in mouse by fluorescent microscopy; format: tissue-based
Method in brief: (§1)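 Wild-type mice given 40 mg/kg via tail vein under anesthesia, then perfused transcardially with saline followed by 4% PFA in PBS. Brain sections imaged by fluorescence microscopy (BP470/40 nm filter) for in situ staining in cerebellum, caudate putamen/striatum and temporal cortex. Same sections co-stained with anti-MBP antibody for comparison.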

[4] = target: Myelin basic protein (Mus musculus) (UniProt P04370); test: Binding affinity to cerebellum myelin in central nervous system of mouse […] by fluorescent microscopy
[5] = Lipophilicity, log P of the compound; format: physicochemical; settings: octanol/water
[6] = target: Myelin basic protein (Mus musculus) (UniProt P04370); test: Binding affinity to sciatic nerve myelin in peripheral nervous system of mouse at 100 uM […] by Black gold II staining
[7] = Half life of the compound in mouse brain; format: ADME, tissue-based
[8] = target: Myelin basic protein (Mus musculus) (UniProt P04370); test: Binding affinity to temporal cortex myelin in mouse by fluorescent microscopy; format: tissue-based; method in brief: as §1
[9] = target: Myelin basic protein (Mus musculus) (UniProt P04370); test: Binding affinity to corpus collosum myelin in myelin deficient shiverer mouse assessed as myelination levels at 100 uM after 20 mins by fluorescent microscopy relative to control; settings: Corpus callosum
Method in brief: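 Frozen 20 μm brain sections from wild-type C57BL/6 and shiverer (C3Fe.SWV-Mbp^shi/J) mice stained with compound at 100 μM, with anti-MBP immunostaining of the same sections. Pixel intensity in a corpus callosum ROI (midline to below cingulum apex) quantified. Wild-type set to 100, shiverer expressed as percentage. Nonpaired Student's t test.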

[10] = test system: Mus musculus; test: Binding affinity to sciatic nerve myelin in C57BL/6 mouse at 40 mg/kg after 20 mins, iv after 10 mins by fluorescent microscopy; format: functional, organism-based; set-up: dose 40 mg/kg
Method in brief: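 Eight-week C57BL/6 mice dosed 40 mg/kg by tail vein in saline; saline alone as control. At 10 min, mice anesthetized with isoflurane and sciatic nerves surgically exposed and imaged under a dissection fluorescence microscope (LP 590 filter). Nerves imaged again after perfusion.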

Compound | Activity [1] | further results
CN(C)c1ccc(-c2cc3cc(OCCCF)ccc3oc2=O)cc1 | Active | white/gray matter fluorescence ratio [2]: 1.38
CCN(CC)c1ccc(-c2ccc3cc(-c4ccc(N)cc4)c(=O)oc3c2)cc1 | Active | –
CN(C)c1ccc(-c2cc3ccc(OCCF)cc3oc2=O)cc1 | Active | white/gray matter fluorescence ratio [2]: 1.52
Nc1cc(=O)oc2ccccc12 | inactive | –
O=c1cc(O)c2ccccc2o1 | inactive | –
COc1ccc2ccc(=O)oc2c1 | inactive | –
Nc1cc2ccccc2oc1=O | inactive | –
CN(C)c1ccc(-c2cc3ccc(OCCCF)cc3oc2=O)cc1 | Active | Activity [3]: Active; Activity [4]: Active; logP [5]: 3.82; Activity [6]: Active; half-life [7]: 20 min; Activity [8]: Active; Activity [9]: 12%; Activity [10]: Active; white/gray matter fluorescence ratio [2]: 1.54
O=c1cc(C(F)(F)F)c2ccc(O)cc2o1 | inactive | –
CN(C)c1ccc2c(C(F)(F)F)cc(=O)oc2c1 | inactive | –
CCN(CC)c1ccc(-c2ccc3cc(-c4nc5ccccc5s4)c(=O)oc3c2)cc1 | Active | –
O=c1ccc2ccccc2o1 | inactive | –
O=c1oc2ccccc2cc1-c1ccccc1 | inactive | –
CN(C)c1ccc(-c2cc3ccc(O)cc3oc2=O)cc1 | Active | white/gray matter fluorescence ratio [2]: 1.25
Cc1ccc2ccc(=O)oc2c1 | inactive | –
CN(C)c1ccc(-c2cc3cc(OCCF)ccc3oc2=O)cc1 | Active | white/gray matter fluorescence ratio [2]: 1.33
O=c1oc2ccccc2c(O)c1Cc1c(O)c2ccccc2oc1=O | inactive | –
CC(=O)Oc1ccc2cc(-c3ccc(N(C)C)cc3)c(=O)oc2c1 | Active | white/gray matter fluorescence ratio [2]: 1.35

Compound | Activity [1] | further results
Nc1ccc2c(C(F)(F)F)cc(=O)oc2c1 | inactive | –
CN(C)c1ccc(-c2cc3cc(O)ccc3oc2=O)cc1 | Active | white/gray matter fluorescence ratio [2]: 1.48
O=c1oc2cc(O)ccc2cc1-c1ccccc1 | inactive | –
O=c1oc2ccccc2cc1O | inactive | –
CN(C)c1ccc(-c2cc3ccccc3oc2=O)cc1 | Active | white/gray matter fluorescence ratio [2]: 1.34
CCN(CC)c1ccc(-c2ccc3cc(-c4nc5ccccc5[nH]4)c(=O)oc3c2)cc1 | Active | –
O=c1oc2ccccc2cc1-c1ccc([N+](=O)[O-])cc1 | inactive | –
CC(=O)Oc1ccc2oc(=O)c(-c3ccc(N(C)C)cc3)cc2c1 | Active | white/gray matter fluorescence ratio [2]: 1.53
Cc1cc(=O)oc2ccccc12 | inactive | –
CCN(CC)c1ccc(-c2ccc3cc(C(=O)c4cccs4)c(=O)oc3c2)cc1 | Active | –
Nc1ccc(-c2cc3cc(F)ccc3oc2=O)cc1 | Active | –
CCN(CC)c1ccc(-c2ccc3cc(-c4nc5ccccc5n4C)c(=O)oc3c2)cc1 | Active | –
CCN(CC)c1ccc(-c2ccc3cc(-c4ccc(CBr)cc4)c(=O)oc3c2)cc1 | Active | –
Nc1ccc(-c2cc3ccccc3oc2=O)cc1 | Active | white/gray matter fluorescence ratio [2]: 1.39
CCN(CC)c1ccc(-c2ccc3cc(-c4ccc([N+](=O)[O-])cc4)c(=O)oc3c2)cc1 | Active | –
CN(C)c1ccc(-c2cc3cc(F)ccc3oc2=O)cc1 | Active | –
O=c1oc2ccc(F)cc2cc1-c1ccc([N+](=O)[O-])cc1 | inactive | –
